# High-throughput results (PubChem BioAssay)
# A selection: hits, their analogues and other compounds. The true share with any hit is near 2.7%.
# CTSL1 counter-1: Fasciola hepatica cathepsin L1 inhibitors, primary screen, counter-screen for PFM18AAP inhibitor project, biochemical, QFRET, fluorogenic peptide substrate; recombinant F. hepatica cathepsin L1, Z-Leu-Arg-MCA fluorescence; inhibition, % at 5.96 µM; hit rate 0.49% among 300,000; AID 1906, 2009;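 active = inhibition above the mean of all tested compounds plus 3 SD, set per screening campaign, cut at about 17% in these data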;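 also: 0% = plate median of test compound wells and 100% = 1 µM Z-Phe-Ala-diazomethylketone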
# PfM18AAP inh-1: PfM18AAP inhibitors, malaria aminopeptidase, primary screen, biochemical, QFRET, recombinant enzyme; inhibition, % at 7.35 µM; AID 1822, 2009; H-Glu-NHMec fluorogenic cleavage; hit rate 1.2% among 290,000; M18 aspartyl aminopeptidase (Plasmodium falciparum 3D7);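 active = inhibition above the campaign mean inhibition over all tested compounds plus 3 SD, cut at about 28% in these data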;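 also: 0% = plate median of test compound wells and 100% = 2 mM ZnCl2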
# IMP-1 inh: IMP-1 metallo-beta-lactamase inhibitors, primary screen, biochemical, epi-absorbance readout, Pseudomonas aeruginosa enzyme; purified IMP-1, nitrocefin hydrolysis, epi-absorbance fluorescence; inhibition, % at 5.6 µM; metallo-beta-lactamase IMP-1 (Pseudomonas aeruginosa); hit rate 0.45% among 290,000;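 active = inhibition above the mean plus 3 SD of all compounds in the same screening run, cut at about 4.5% in these data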;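 also: 0% = IMP-1 with DMSO and 100% = DMSO wells lacking enzyme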
#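 Assay system: purified recombinant IMP-1 beta-lactamase. Input: IMP-1 0.2 nM before substrate addition. Buffer or medium: Zinc- and detergent-supplemented HEPES buffer, pH 7.1. Schedule: 25 °C, 15 min preincubation, 25 min reaction. Signal: Epi-absorbance fluorescence, 480 nm excitation, 530 nm emission. Evaluation: percent inhibition from optical density relative to buffer-blank wells.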
# VIM-2 inhibitor: VIM-2 metallo-beta-lactamase inhibitors, primary screen, biochemical, epi-absorbance readout, Pseudomonas aeruginosa enzyme; purified VIM-2, nitrocefin hydrolysis, epi-absorbance fluorescence; inhibition, % at 5.6 µM; hit rate 0.89% among 290,000;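 active = inhibition above the mean of all tested compounds plus 3 SD, cutoff set per screening run, cut at about 7.5% in these data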;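 also: red hydrolysis product quenches plate fluorescence so inhibitors raise well fluorescence; 0% = enzyme with DMSO and 100% = DMSO without enzyme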
# PfM18AAP inh-2: PfM18AAP inhibitors, malaria aminopeptidase, confirmation, biochemical, QFRET, recombinant enzyme, triplicate; hit rate 28% among 2,400; shares compounds with PfM18AAP inh-1; inhibition, % at 7.35 µM; H-Glu-NHMec fluorogenic cleavage;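 active = mean inhibition over replicate wells above the hit cutoff set for the earlier primary screen, cut at about 29% in these data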;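 also: 0% = median of test compound wells and 100% = 2 mM ZnCl2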
# CTSL1 counter-2: cathepsin L1 inhibitors, retest, confirmation, counter-screen for PFM18AAP inhibitor project, biochemical, QFRET, triplicate. 2,400 tested, under 10 active. purified cathepsin L1, Z-Leu-Arg-MCA fluorescence. shares compounds with PfM18AAP inh-1. inhibition, % at 5.96 µM;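 active = average inhibition across replicates above the hit cutoff set in the earlier primary screen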;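 also: 0% = median of test compound wells and 100% = Z-Phe-Ala-diazomethylketone 1 µM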
# Target sequence (P07711 whole entry, looked up): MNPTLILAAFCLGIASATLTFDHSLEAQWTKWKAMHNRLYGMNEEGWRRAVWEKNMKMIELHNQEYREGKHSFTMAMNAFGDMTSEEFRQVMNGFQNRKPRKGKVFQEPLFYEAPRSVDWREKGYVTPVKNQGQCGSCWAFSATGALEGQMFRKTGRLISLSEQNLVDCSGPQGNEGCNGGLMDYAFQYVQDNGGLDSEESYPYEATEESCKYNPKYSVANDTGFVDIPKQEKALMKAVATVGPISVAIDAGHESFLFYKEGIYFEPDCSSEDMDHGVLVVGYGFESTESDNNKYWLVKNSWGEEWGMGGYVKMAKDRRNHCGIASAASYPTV
# * marks the source's active call; other numbers are inactive results; . = no result shown.
SMILES,CTSL1 counter-1,PfM18AAP inh-1,IMP-1 inh,VIM-2 inhibitor,PfM18AAP inh-2,CTSL1 counter-2
CCN(CC)S(=O)(=O)c1ccc(NN)nc1,2,45*,-4,-7,41*,-2
CC(c1ccccc1)n1c(Cn2ncc3ccccc3c2=O)n[nH]c1=S (configuration not stated),-1,7,-3,-2,.,.
N#CC1=C(N)NC(=S)C(C(N)=O)C1c1ccc([N+](=O)[O-])cc1 (configuration not stated),4,48*,-2,-4,35*,7
Cc1cccc(N2CCN(C(=O)Cn3sc4nc(C)cc(C)c4c3=O)CC2C)c1 (configuration not stated),0,49*,-4,-4,17,-3
CCc1nnc(NC(=O)CSc2nnc(CNC(=O)c3cc(OC)c(OC)c(OC)c3)o2)s1,-7,41*,-4,-6,-46,-1
Cc1nc(SCc2ccc(O)c([N+](=O)[O-])c2)c([N+](=O)[O-])[nH]1,5,47*,-4,-4,-3,3
O=C(COC(=O)c1cc(-c2cccc(Br)c2)nc2ccccc12)NCC1CCCO1 (configuration not stated),-17,-8,-2,-1,.,.
COc1ccc([N+](=O)[O-])cc1NC(=O)C(C)OC(=O)Cn1[nH]c(=O)c2ccccc2c1=O (configuration not stated),-35,.,.,.,.,.
CC(NCc1cc(Br)ccc1OCC(=O)NCc1ccccc1)c1ccccc1 (configuration not stated),1,4,-2,-3,.,.
CC(=O)Nc1ccc(NCC(=O)c2ccccc2)cc1,-5,34*,-2,-1,-35,0
Cc1cc(C)c2c(=O)n(CC(=O)N3CCC(Cc4ccccc4)CC3)sc2n1,.,56*,-4,-1,22,1
Clc1ccc(Sc2ccc(/C=N/n3cnnc3)o2)cc1,6,7,-2,-4,.,.
CCOc1ccc(S(=O)(=O)Nc2ccc(O)c(Sc3ncn[nH]3)c2)cc1,-3,54*,-1,-2,27,-2
C=CCN1C(=O)/C(=C/c2ccsc2)SC1=S,4,3,-2,-3,.,.
O=C1C=C(Nc2ccc(O)cc2)CC(c2ccco2)C1 (configuration not stated),-3,42*,-4,0,-25,-1
COC(=O)c1c(N)sc(C(=O)NCCc2ccccc2)c1C,.,40*,-2,-1,-11,-5
COc1ccc2oc(=O)c(-c3nnc(NCc4ccco4)s3)cc2c1,3,40*,3,1,-27,2
COc1cccc2cc(C(=O)NCCN3CCOCC3)c(=O)oc12,0,4,-3,1,.,.
CCOc1c(Nc2ccccc2O)c(=O)c1=O,-1,35*,-1,-1,-28,1
Cc1cc(C)cc(C(=O)n2cnnc2N)c1,-2,48*,-6,-1,59*,5
O=C(Cc1ccc(Br)cc1)N1CCOCC1,4,-11,-6,-3,.,.
O=C(CSc1ncn[nH]1)N1N=C2/C(=C/c3ccco3)CCCC2C1c1ccco1 (configuration not stated),5,36*,-4,-1,1,1
COc1ccccc1OC(=O)CCc1nc2ccccc2s1,-21,38*,-3,-3,-9,-1
CCC(=O)NNc1nc2c(C)c(C)ccc2s1,-1,37*,-2,-2,9,-2
CC(C(=O)OCC(=O)c1ccc([N+](=O)[O-])cc1)N1C(=O)C2C3C=CC(C3)C2C1=O (configuration not stated),-2,23,-1,-3,.,.
SMILES,CTSL1 counter-1,PfM18AAP inh-1,IMP-1 inh,VIM-2 inhibitor,PfM18AAP inh-2,CTSL1 counter-2
CCOC(=O)c1nnn(CC(=O)N2N=C(c3ccc(Cl)cc3)CC2c2ccccc2)c1C(=O)OCC (configuration not stated),2,-2,-9,-4,.,.
CC(C)CNC1=CC(=O)CC(c2ccco2)C1 (configuration not stated),-3,40*,-2,-2,-16,-5
O=C(Nc1ccc(C(F)(F)F)cc1)N1CCN(c2ccnc3cc(Cl)ccc23)CC1,3,-6,-5,-2,.,.
O=c1[nH]c(CSc2ncn[nH]2)nc2ccccc12,0,69*,-3,-1,73*,5
Cc1ccc(/C(O)=C/c2nc3cc(C)ccc3oc2=O)cc1,1,39*,0,3,-36,-10
CC(C)Cn1c(-c2ccc(F)cc2)n[nH]c1=S,1,12,0,4,.,.
COC(=O)c1cccc(C23CC4(C2)[C@H](CN(Cc2ccc(C(F)(F)F)cc2)[C@@H]4c2ccccc2)C3c2ccc(C(F)(F)F)cc2)c1 (some centres not stated),-4,.,.,.,.,.
CCN(CC)S(=O)(=O)c1ccc(N/N=C/c2cc(OC)ccc2O)nc1,2,57*,-1,-3,-9,1
O=C(NCCN1CCCCC1)Nc1cccc(F)c1,0,1,-3,-1,.,.
O=C1c2ccccc2C(=O)N1Cc1cccnc1,0,0,-3,-3,.,.
Cn1ccnc1SCC(=O)N1CCc2ccccc21,2,-4,-1,2,.,.
CCc1ccc(NC(=S)Nn2cnnc2)cc1,1,76*,-3,0,64*,1
O=C(COc1ccc2c(-c3ccccc3)cc(=O)oc2c1)NCCCn1ccnc1,1,-2,0,3,.,.
O=C(c1cc2cc([N+](=O)[O-])ccc2oc1=O)N1CCOCC1,0,-1,-2,-2,.,.
Cc1ccc(S(=O)(=O)Cn2nnnc2C(c2ccc(F)cc2)N2CCC(C(N)=O)CC2)cc1 (configuration not stated),1,-4,-2,-3,.,.
CC(=O)N1CCc2c(sc(NC(=O)C3CC3)c2-c2nc3ccccc3s2)C1,-2,34*,-4,1,-29,-2
COCCCNC(=S)NNC(=O)c1ccc2c(c1)OCO2,1,35*,-3,-10,14,-1
CCC(C)n1ncn(-c2ccc(N3CCN(c4ccc(O)cc4)CC3)cc2)c1=O (configuration not stated),-5,34*,0,-2,-22,-5
CCN(CC)C(=S)SCC(=O)Nc1nc(=O)c2ccccc2s1,-5,32*,-2,-1,-53,-9
O=C(C[N+]12CC[N+](CC(=O)c3ccc(F)cc3)(CC1)CC2)c1ccc(F)cc1,0,-2,-1,-1,.,.
O=C(Cc1ccc(-n2c(=O)[nH]c3ccsc3c2=O)cc1)N1CCN(c2ccc(Cl)cc2)CC1,0,-10,-2,-1,.,.
O=c1[nH]c(CSc2ccccn2)nc2c1oc1ccccc12,-1,-3,-3,-4,.,.
COc1ccc(-n2c(SCC(=O)NCc3cccs3)nc3[nH]ncc3c2=O)cc1,-4,52*,-4,2,34*,0
Cc1cc(NC(=O)CN2C(=O)NC3(CCC(C)CC3)C2=O)no1 (configuration not stated),1,0,-3,-6,.,.
O=[N+]([O-])c1ccc(-c2n(-c3ccccn3)c3ccccc3[n+]2-c2ccccn2)cc1,0,-5,-3,-1,.,.
